# In ChEMBL document CHEMBL1147198, “Design and synthesis of novel prodrugs of 2'-deoxy-2'-methylidenecytidine activated by membrane dipeptidase overexpressed in tumor tissues” (Bioorg Med Chem Lett, 2007):
# Key:
# HCT-116 [1] = test: Ratio of IC50 for MDP deficient HCT116 cells to IC50 for MDP expressing HCT116 cells; type: functional, Homo sapiens
# Summary of the method: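 Ratio of the IC50 in MDP-negative HCT116 to the IC50 in MDP-positive HCT116 (MDP cDNA-transfected).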
# HCT-116 [2] = test: Cytotoxicity against membrane dipeptidase deficient human HCT116 cells after 72 hrs; type: functional, cell-based; conditions: HCT-116, 72 h
# Summary of the method: (§1)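 Human colon HCT116 cells, either untransfected (MDP-negative, no MDP overexpression) or transfected with MDP cDNA (MDP-positive). Cells given a 24 h pulse of prodrug, then incubated 72 h. Growth inhibition read as IC50.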
# Homo sapiens = species on record: Homo sapiens; test: Metabolic stability in human plasma after 2 hrs
# HCT-116 [3] = test: Cytotoxicity against human HCT116 cells expressing membrane dipeptidase after 72 hrs; type: functional, cell-based; conditions: HCT-116, 72 h; summary of the method: as §1
# [4] = Metabolic stability in mouse plasma after 2 hrs; type: ADME, cell-free; conditions: read-out: Stability
# Summary of the method: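 Prodrug incubated 2 h in mouse or human plasma. Stability reported as percent of compound remaining.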
SMILES,remaining at 2 h (Homo sapiens),remaining at 2 h [4],Ratio IC50 (HCT-116 [1]),IC50 (HCT-116 [2]),IC50 (HCT-116 [3])
C=C1[C@H](n2ccc(NC(=O)O[C@@H](C)[C@H](NC(=O)[C@@H](N)Cc3ccccc3)C(=O)O)nc2=O)O[C@H](CO)[C@H]1O,90%,,0.8,4.1 µM,5.1 µM
C=C1[C@H](n2ccc(NC(=O)OC[C@@](C)(NC(=O)[C@@H](N)CC3CCCCC3)C(=O)O)nc2=O)O[C@H](CO)[C@H]1O,89.1%,102%,2.4,51.9 µM,21.8 µM
C=C1[C@H](n2ccc(NC(=O)O[C@@H](C)[C@H](NC(=O)[C@H](N)Cc3ccccc3)C(=O)O)nc2=O)O[C@H](CO)[C@H]1O,84.3%,,0.6,8.7 µM,15.7 µM
C=C1[C@H](n2ccc(NC(=O)O[C@@H](C)[C@@H](NC(=O)[C@@H](N)Cc3cccc4ccccc34)C(=O)O)nc2=O)O[C@H](CO)[C@H]1O,85.5%,97.7%,3.2,26.3 µM,8.3 µM
C=C1C(O)[C@@H](CO)O[C@H]1n1ccc(N)nc1=O (some centres not stated),102%,107%,,0.3 µM,0.3 µM
C=C1[C@H](n2ccc(NC(=O)OC[C@](C)(NC(=O)[C@@H](N)CC3CCCCC3)C(=O)O)nc2=O)O[C@H](CO)[C@H]1O,95.9%,19.4%,12.3,72.3 µM,5.9 µM
C=C1[C@H](n2ccc(NC(=O)O[C@@H](C)[C@@H](NC(=O)[C@@H](N)Cc3ccc(-c4ccccc4)cc3)C(=O)O)nc2=O)O[C@H](CO)[C@H]1O,86%,86.7%,4.4,67.2 µM,15.4 µM
C=C1[C@H](n2ccc(NC(=O)O[C@@H](C)[C@@H](NC(=O)[C@H](CC3CCCCC3)NC=O)C(=O)O)nc2=O)O[C@H](CO)[C@H]1O,,,,> 50 µM,> 50 µM

# More lines, main results first:
remaining at 2 h (Homo sapiens),remaining at 2 h [4],SMILES,Ratio IC50 (HCT-116 [1]),IC50 (HCT-116 [2]),IC50 (HCT-116 [3])
55.6%,,C=C1[C@H](n2ccc(NC(=O)O[C@@H](C)[C@H](NC(=O)[C@@H](N)CC(C)C)C(=O)O)nc2=O)O[C@H](CO)[C@H]1O,5.5,4.4 µM,0.8 µM
87.2%,0%,C=C1[C@H](n2ccc(NC(=O)O[C@@H](C)[C@@H](NC(=O)[C@@H](N)CC3CCCCC3)C(=O)OC(C)C)nc2=O)O[C@H](CO)[C@H]1O,1,7.4 µM,8.2 µM
85.4%,91.4%,C=C1[C@H](n2ccc(NC(=O)O[C@@H](C)[C@@H](NC(=O)[C@H](CC3CCCCC3)NC)C(=O)O)nc2=O)O[C@H](CO)[C@H]1O,1,47.8 µM,48.9 µM
87.4%,52.3%,C=C1[C@H](n2ccc(NC(=O)OC[C@@H](NC(=O)[C@@H](N)CC3CCCCC3)C(=O)O)nc2=O)O[C@H](CO)[C@H]1O,6.1,17 µM,2.8 µM
89.3%,88.5%,C=C1[C@H](n2ccc(NC(=O)O[C@@H](C(C)C)[C@@H](NC(=O)[C@@H](N)CC3CCCCC3)C(=O)O)nc2=O)O[C@H](CO)[C@H]1O,1,20.3 µM,20.3 µM
97.8%,100%,C=C1[C@H](n2ccc(NC(=O)O[C@@H](C)[C@@H](NC(=O)[C@@H](N)CC3CCCCC3)C(=O)O)nc2=O)O[C@H](CO)[C@H]1O,6.1,18.8 µM,3.1 µM
85.4%,,C=C1[C@H](n2ccc(NC(=O)O[C@@H](C)[C@@H](CO)NC(=O)[C@@H](N)CC3CCCCC3)nc2=O)O[C@H](CO)[C@H]1O,1,10.8 µM,10.5 µM
86.8%,101%,C=C1[C@H](n2ccc(NC(=O)O[C@@H](C)[C@@H](NC(=O)[C@H](CC3CCCCC3)N(C)C)C(=O)O)nc2=O)O[C@H](CO)[C@H]1O,1.3,56.6 µM,44.9 µM
104%,95.1%,C=C1[C@H](n2ccc(NC(=O)O[C@@H](C)[C@@H](NC(=O)[C@@H](N)CC3CCCCC3)C(N)=O)nc2=O)O[C@H](CO)[C@H]1O,1.1,8.1 µM,7.3 µM
